core dimer inh – blocks dimerization of HCV core protein | 300,000 tested, 0.33% active | inhibition, % at 5 µM | TR-FRET GST/Flag-core106 dimerization, 1536-well;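 active = inhibition above the mean of all tested compounds plus 3 SD, set per screening campaign, cut at about 45% in these data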
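Test system: GST/Flag-tagged HCV core106 proteins; Medium: KF-containing HEPES buffer, pH 7.45, DTT, CHAPS, BSA; Times: compound-protein-antibody incubation 4 h at 22.5 °C; Detection: TR-FRET 671 and 617 nm emission; Benchmarks: wells lacking GST-core106 and wells with excess unlabelled core106.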
GRK2 aptamer HTS – human GRK2 inhibition via aptamer displacement; P25098; 330,000 tested, 0.59% active; AID 488847; inhibition of aptamer binding, % at 10 µM; bead flow cytometry, FAM-aptamer displacement from GRK2;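 active = inhibition of aptamer binding above 40%, roughly 3 SD of noise, on plates passing a quality check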;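 note: median bead fluorescence of bound FAM aptamer so fluorescent compounds give negative values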
Target sequence (P25098 whole entry, looked up): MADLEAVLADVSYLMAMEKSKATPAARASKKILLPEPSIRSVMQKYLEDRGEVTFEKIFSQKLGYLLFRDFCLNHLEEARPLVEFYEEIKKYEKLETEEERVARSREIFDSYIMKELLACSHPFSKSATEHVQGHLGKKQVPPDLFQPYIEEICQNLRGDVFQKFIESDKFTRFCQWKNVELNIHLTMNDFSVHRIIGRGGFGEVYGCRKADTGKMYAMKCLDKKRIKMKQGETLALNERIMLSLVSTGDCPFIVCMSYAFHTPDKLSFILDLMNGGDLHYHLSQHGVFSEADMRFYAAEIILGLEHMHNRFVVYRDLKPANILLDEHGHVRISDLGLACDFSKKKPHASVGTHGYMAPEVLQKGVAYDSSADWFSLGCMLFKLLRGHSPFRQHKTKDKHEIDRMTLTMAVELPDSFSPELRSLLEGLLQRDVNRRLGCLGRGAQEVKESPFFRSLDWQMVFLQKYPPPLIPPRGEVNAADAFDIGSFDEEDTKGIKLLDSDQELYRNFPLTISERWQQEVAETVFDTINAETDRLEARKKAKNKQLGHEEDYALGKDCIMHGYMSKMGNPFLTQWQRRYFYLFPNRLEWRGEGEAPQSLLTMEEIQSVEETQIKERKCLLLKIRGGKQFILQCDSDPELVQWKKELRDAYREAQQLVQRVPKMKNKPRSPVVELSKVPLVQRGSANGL
GPR7 antagonist – antagonists of human GPR7 (neuropeptides B/W receptor 1) | GPR7-expressing cells, fluorescence antagonist assay | P48145 | inhibition, % at 4.4 µM | 290,000 tested, 1.1% active; in the data active = inhibition above about 16%, passing the limit was not always enough;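 note: cells stimulated with the agonist NPW; 0% = agonist with vehicle and 100% = vehicle without agonist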
DAGLB inh – blocks human DAGLB lipase activity; HEK293T DAGLB membrane lysate, EnzChek fluorogenic substrate; inhibition, % at 5.17 µM; 340,000 tested, 0.059% active; AID 504411; in the data active = inhibition above about 34%;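 note: 0% = enzyme with vehicle and 100% = wells lacking enzyme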
NS3 helicase inh – blocks Hepatitis C virus NS3 helicase unwinding; NS3 helicase DNA unwinding, Cy5 molecular beacon fluorescence; 290,000 tested, 0.56% active; inhibition, % at 10.9 µM;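 active = inhibition above the mean of all tested compounds plus 3 SD, set per campaign, cut at about 35% in these data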;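 note: 0% = DMSO wells and 100% = thioflavine S control wells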
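System: Hepatitis C virus NS3 helicase domain fragment enzyme | Reagent: Annealed dual-labelled DNA beacon duplex, ATP-started | Compound dosing: 10.9 µM single point, 0.8% DMSO | Incubation: 1 h reaction at 25 °C, ATP-initiated | Technique: Cy5 fluorescence | Evaluation: Percent inhibition from t60/t0 fluorescence ratio | Benchmarks: Low DMSO, high thioflavine S at 110 µM | Replication: Singlicate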
DNA FID counter-1 – fluorescent intercalator displacement, NS3 helicase counter-screen | DNA fluorescent intercalator displacement, fluorescence | inhibition, % at 7.9 µM | 290,000 tested, 0.17% active;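 note: 0% = vehicle and 100% = reference compound; higher means more ethidium bromide displaced from hairpin DNA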
NS3 hel confirm – HCV NS3 helicase inhibition, confirmation assay. shares compounds with NS3 helicase inh. NS3 helicase DNA unwinding, Cy5 molecular beacon fluorescence. inhibition, % at 10.9 µM. 1,600 tested, 31% active. AID 1943;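 active = inhibition above the mean of all tested compounds plus 3 SD, cutoff set per campaign, cut at about 36% in these data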
DNA FID counter-2 – counter-screen for HCV NS3 helicase inhibitors: DNA intercalator displacement. DNA fluorescent intercalator displacement, fluorescence. inhibition, % at 7.9 µM. 1,600 tested, 4% active. shares compounds with NS3 helicase inh;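 note: 0% = vehicle and 100% = reference compound; higher means more displacement of ethidium bromide from the DNA hairpin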
An asterisk follows results filed as active; x = not tested or not shown. Rows were chosen to be rich in hits. Some 2.2% of all compounds tested hit in one or more screens of this group. Cut-off read from the data, not from the text of the source, unless noted: active = inhibition above about 37%; inactive = the rest.

SMILES	core dimer inh	GRK2 aptamer HTS	GPR7 antagonist	DAGLB inh	NS3 helicase inh	DNA FID counter-1	NS3 hel confirm	DNA FID counter-2
CCCCN1Cc2c(nc3cc(-c4ccco4)[nH]n3c2=O)C1=O	-7	2	1	2	49*	-18	-4	7
O=C(O)CCc1ccc(-c2ccc(Cl)cc2)n1Cc1ccco1	13	0	-1	2	36*	-24	68*	-27
CCN(CC)c1ccc(/C=C(\C#N)c2nc(-c3cccs3)c(NC(C)=O)s2)cc1	x	x	4	x	45*	-14	-15	14
O=C(CN1CCOc2ccccc21)NC1CCN(Cc2ccccc2)CC1	-8	0	1	0	4	7	x	x
O=C(Nc1nnc(C2=COCCO2)o1)c1cccc(Br)c1	-4	0	-7	4	39*	-11	-8	4
CCOC(=O)N1CCN(C(=O)c2nn(-c3cc(OC)cc(OC)c3)c(=O)c3ccccc23)CC1	-1	0	-13	x	-11	1	x	x
CC(C)N1CCc2c(sc(N)c2C#N)C1	7	17	x	-1	x	x	x	x
COc1ccc(C(=O)c2coc3c2C(=O)C(=O)c2ccccc2-3)cc1	-1	2	13	4	41*	-9	-8	-3
O=C(NC1CC1)c1cccc(NC(=O)C2CCN(S(=O)(=O)c3ccccc3C(F)(F)F)CC2)c1	x	x	x	1	x	x	x	x
O=C(Nn1cnnc1)c1ccc(Cl)c(Cl)c1	5	1	-16	-1	2	1	x	x
CC(C)N=c1scc(-c2cccs2)n1/N=C/c1ccc(O)c(O)c1O	24	2	-3	11	43*	-13	-10	17
CC(=O)N1CCN(c2ccc(NCc3ccc(-c4cccc(Cl)c4)o3)cc2)CC1	x	2	x	9	x	x	x	x
CN=c1scc(C)n1/N=C/c1ccc(O)cc1	-34	2	9	4	-1	2	x	x
O=C(NCC1CCN(Cc2ccc(Cl)cc2)CC1)C1CCCN(c2ncnc3c2nc2n3CCCCC2)C1 (stereo unspecified)	3	0	15	1	-52	15	x	x
O=C1Cc2ccccc2C(=O)N1c1cccc(Cl)c1	-5	1	-15	-1	37*	-21	-19	19
O=C(CSc1nnc(-c2ccco2)n1Cc1ccccc1)NCc1ccccc1	-3	2	-5	1	3	-26	x	x
COc1ccc(C(=O)CC(=O)C(=O)Nc2ccc(Cl)cc2)cc1	0	0	16	2	43*	-13	-2	15
CC1=C(C(=O)N(C)C)CC(CC(=O)NCc2cccc3ccccc23)C(=O)N1CCC1=CCCCC1 (stereo unspecified)	x	x	x	-2	x	x	x	x
CN/C=C1\C(=O)C(C)(C)Oc2ccc3ccc(=O)oc3c21	4	1	-18	0	0	-4	x	x
Cc1ccccc1NC(=S)NNc1ncc(C(F)(F)F)cc1Cl	-12	0	-1	0	6	-3	x	x
CCc1cc2cc3c(cc2nc1SCC(=O)Nc1c[nH]c(=O)[nH]c1=O)OCO3	-12	2	1	1	41*	-16	-3	2
C[C@@H]1CN([C@H](C)CO)C(=O)CCCn2cc(nn2)CO[C@H]1CN(C)S(=O)(=O)c1ccc(Oc2ccccc2)cc1	x	x	x	3	x	x	x	x
CC(C)c1cc(=O)n2[nH]c(SCc3ccc(Cl)cc3)nc2n1	-14	7	-6	5	45*	-25	-6	-24
Cn1c(N=Nc2ccccc2)nc2ccccc21	-2	1	-2	7	-1	0	x	x
O=C1N=c2ccccc2=C1c1sc(NS(=O)(=O)Cc2ccccc2)nc1O	1	0	-9	12	7	-18	x	x
SMILES	core dimer inh	GRK2 aptamer HTS	GPR7 antagonist	DAGLB inh	NS3 helicase inh	DNA FID counter-1	NS3 hel confirm	DNA FID counter-2
CC(C)Nc1nc(Oc2ccc(=O)n(-c3ccccc3)n2)nc(N(C)C)n1	0	5	-9	3	36*	-37	-3	-20
Cc1ccc(S(=O)(=O)n2cnc3ccccc32)cc1[N+](=O)[O-]	-1	2	-12	2	14	0	x	x
CC(C)Sc1nc2sc3c(c2c2nnc(SCC(=O)NCc4ccco4)n12)CCCC3	45	3	-4	-22	14	-9	x	x
O=c1c2ccccc2oc2cc(Br)ccc12	x	x	x	-6	x	x	x	x
CCSc1nc2c(c(=O)[nH]c(=O)n2C)n1C/C=C(/C)Cl	-2	2	-14	-6	-4	-4	x	x
NNc1nc2c(-c3cccc(C(F)(F)F)c3)nnn2c2ccccc12	x	0	0	-11	43*	3	0	17
CCOc1ccc(NS(=O)(=O)c2ccc(NC(=S)NC(=O)CC(C)C)cc2)cc1	9	1	5	-1	6	-2	x	x
O=C(O)c1cc(NC(=S)NC(=O)C(c2ccccc2)c2ccccc2)ccc1Cl	8	1	-8	4	41*	-28	76*	-5
CCOc1ccc(N2C(=O)CC(N3CCN(c4ccc([N+](=O)[O-])cc4)CC3)C2=O)cc1 (stereo unspecified)	-5	0	-4	2	47*	-9	-11	-4
O=C(CSc1nc2cc([N+](=O)[O-])ccc2n1-c1ccccc1)NCc1ccc2c(c1)OCO2	23	0	13	0	40*	-24	28	4
Cc1ccc(S(=O)(=O)/N=C2\C=C(NS(=O)(=O)c3ccccc3)C(=O)c3ccccc32)c(C)c1	x	x	x	19	x	x	x	x
CC(=O)c1cccc(Nc2nc(-c3cccnc3)cs2)c1	x	0	-13	2	44*	-12	6	-10
O=C(NCc1ccco1)c1ccc(N2CCCCC2)c([N+](=O)[O-])c1	1	0	-7	3	50*	-7	-9	-11
O=C1CSC(=S)N1/N=C/C=C/c1ccccc1	53*	4	7	3	39*	-41	7	10
COc1ccccc1N1CCN(CC(=O)Nc2cccc(F)c2)CC1	1	2	-4	-8	-2	-16	x	x
C/C(=C\c1cccc(Br)c1)C(=O)c1c(C)cc(C)[nH]c1=O	2	0	-7	-2	3	-22	x	x
O=C(O)/C=C/c1ccc2c(-c3ccccc3)onc2c1	-23	0	-4	1	54*	-15	-21	7
N#Cc1ccc(NC(=S)NC(=O)C2CC2)cc1	x	x	x	-3	x	x	x	x
O=C(Nc1cc(S(=O)(=O)Nc2ccc(Cl)cc2)ccc1O)c1ccc(S(=O)(=O)N2CCCCCC2)cc1	24	2	2	20	45*	-6	-26	3

Bioassay records from PubChem.
